What was measured:
Mus musculus [1] = assay: Number of survivors against Herpes simplex virus type-1 infection in mice at 150 mg/kg/day; type: functional
Procedure, shortened: (§1)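 Female Swiss-Webster mice (20–23 g, 10 per group) were infected ip with 10^3 PFU HSV-1 Schooler in 0.3% BSA-PBS. Drug was given sc twice daily in PBS, starting 1 h postinfection, for 5 days. Survival was followed for 21 days. Mean day of death of dead animals was compared with placebo-treated infected controls by Student's t-test.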

Mus musculus [2] = assay: Day of death in lethal test against herpes simplex virus type-2 at 12.5 mg/kg/day (mean day of death +/-SD); type: ADME, organism-based; details: in vivo
Procedure, shortened: (§2)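 Female Swiss-Webster mice (20–23 g, 10 per group) were infected ip with 10^6 PFU HSV-2 Curtis in 0.3% BSA-PBS. Dosing was sc twice daily in PBS from 1 h postinfection for 5 days. Survival was recorded over 21 days. Mean day of death was computed for dead mice and compared with placebo-treated infected controls by Student's t-test.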

Mus musculus [3] = assay: Day of death in lethal test against herpes simplex virus type-1 at 25 mg/kg/day (mean day of death +/-SD); type: ADME, organism-based; details: in vivo; procedure, shortened: as §1
Mus musculus [4] = assay: Number of survivors against Herpes simplex virus type-2 infection in mice at 150 mg/kg/day; type: functional; procedure, shortened: as §2
Human alphaherpesvirus 3 [5] = assay: Antiviral activity against Varicella zoster virus (Kanno-Kohmura thymidine kinase deficient strain); type: functional; details: read-out: ID50 (the source's name)
Procedure, shortened: (§3)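 WI-38 monolayers were infected, with virus adsorbed for 1–2 h. They were then overlaid with EMEM maintenance medium (1% carboxymethyl cellulose, 2.5% FBS) containing duplicate drug dilutions. Monolayers were stained after 4–6 days at 37 °C. ID50 was taken as the concentration giving 50% plaque reduction versus virus controls. Titrations were done in duplicate.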

Mus musculus [6] = assay: Number of survivors against Herpes simplex virus type-1 infection in mice at 12.5 mg/kg/day; type: functional; procedure, shortened: as §1
Human betaherpesvirus 5 = assay: Antiviral activity against Human cytomegalovirus (AD169 strain); type: functional; details: read-out: ID50 (the source's name); procedure, shortened: as §3
Human alphaherpesvirus 3 [7] = assay: Antiviral activity against Varicella zoster virus (Oka strain); type: functional; details: read-out: ID50 (the source's name); procedure, shortened: as §3
Mus musculus [8] = assay: Number of survivors against Herpes simplex virus type-1 infection in mice at 25 mg/kg/day; type: functional; procedure, shortened: as §1
WI-38 = assay: Tested for growth inhibition against WI-38 cells; type: functional; details: Homo sapiens, read-out: ID50 (the source's name)
Procedure, shortened: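 WI-38 cells seeded at 1.2 × 10^6 per well, incubated overnight at 37 °C, then refed with growth medium (EMEM, 10% FBS) holding serial drug dilutions or none, for 3 more days at 37 °C. Quadruplicate cultures per concentration trypsinized and counted daily for viable cells by trypan blue exclusion.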

Mus musculus [9] = assay: Number of survivors against Herpes simplex virus type-2 infection in mice at 200 mg/kg/day; type: functional; procedure, shortened: as §2
Mus musculus [10] = assay: Number of survivors against Herpes simplex virus type-1 infection in mice at 100 mg/kg/day; type: functional; procedure, shortened: as §1
Mus musculus [11] = assay: Protective dose against Herpes simplex virus type type -2 infection in mice at 200 mg/kg; type: functional; details: read-out: PD50
Procedure, shortened: (§4)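 Female Swiss-Webster mice (20–23 g), 10 per group, infected intraperitoneally with 10^6 PFU HSV-2 strain Curtis (Vero freeze-thaw extract) in 0.3% BSA-PBS. Drug given subcutaneously in PBS twice daily from 1 h postinfection for 5 days, doses 12.5–200 mg/kg/day. Survival followed 21 days; PD50 by probit analysis; mean day of death by Student's t-test versus placebo.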

Mus musculus [12] = assay: Number of survivors against Herpes simplex virus type-1 infection in mice at 200 mg/kg/day; type: functional; procedure, shortened: as §1
Human alphaherpesvirus 3 [13] = assay: Antiviral activity against Varicella zoster virus (ppIIa strain); type: functional; details: read-out: ID50 (the source's name); procedure, shortened: as §3
Mus musculus [14] = assay: Day of death in lethal test against herpes simplex virus type-2 at 100 mg/kg/day (mean day of death +/-SD); type: ADME, organism-based; details: in vivo; procedure, shortened: as §2
Human alphaherpesvirus 3 [15] = assay: Antiviral activity against Varicella zoster virus (9021 strain); type: functional; details: read-out: ID50 (the source's name); procedure, shortened: as §3
Human alphaherpesvirus 2 = assay: Antiviral activity against Herpes simplex virus-2 (thymidine kinase deficient strains isolated as BVaraU resistant mutants of HSV-1 (KOS)); type: functional; details: read-out: ID50 (the source's name)
[16] = tested on: Cercopithecine alphaherpesvirus 9; assay: Antiviral activity against Simina varicella virus (G815 strain); type: functional; details: read-out: ID50 (the source's name)
Procedure, shortened: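 Simian varicella virus G815 was grown from infected Vero cells and assayed by plaque reduction on Vero monolayers. Virus was adsorbed 1–2 h, then overlaid with EMEM (1% carboxymethyl cellulose, 2.5% FBS) containing duplicate drug dilutions. Staining was after 4–6 days at 37 °C. ID50 was the concentration giving 50% plaque reduction versus virus controls.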

Human alphaherpesvirus 1 [17] = assay: Antiviral activity against Herpes simplex virus-1 (thymidine kinase deficient strains isolated as BVaraU resistant mutants of HSV-1 (KOS)); type: functional; details: read-out: ID50 (the source's name); procedure, shortened: as §3
Human alphaherpesvirus 3 [18] = assay: Antiviral activity against Varicella zoster virus (Ito strain); type: functional; details: read-out: ID50 (the source's name); procedure, shortened: as §3
Human alphaherpesvirus 1 [19] = assay: Antiviral activity against Herpes simplex virus-1 (Schooler strain); type: functional; details: read-out: ID50 (the source's name); procedure, shortened: as §3
Mus musculus [20] = assay: Day of death in lethal test against herpes simplex virus type-1 at 50 mg/kg/day (mean day of death +/-SD); type: ADME, organism-based; details: in vivo; procedure, shortened: as §1
Mus musculus [21] = assay: Day of death in lethal test against herpes simplex virus type-1 at 200 mg/kg/day (mean day of death +/-SD); type: ADME, organism-based; details: in vivo; procedure, shortened: as §1
Mus musculus [22] = assay: Number of survivors against Herpes simplex virus type-2 infection in mice at 25 mg/kg/day; type: functional; procedure, shortened: as §2
Mus musculus [23] = assay: Number of survivors against Herpes simplex virus type-2 infection in mice at 12.5 mg/kg/day; type: functional; procedure, shortened: as §2
Mus musculus [24] = assay: Number of survivors against Herpes simplex virus type-1 infection in mice at 50 mg/kg/day; type: functional; procedure, shortened: as §1
Mus musculus [25] = assay: Day of death in lethal test against herpes simplex virus type-2 at 150 mg/kg/day (mean day of death +/-SD); type: ADME, organism-based; details: in vivo; procedure, shortened: as §2
Human alphaherpesvirus 3 [26] = assay: Antiviral activity against Varicella zoster virus (Ellen strain); type: functional; details: read-out: ID50 (the source's name); procedure, shortened: as §3
[27] = Antiviral activity against Herpes simplex virus-1 (KOS strain); type: functional; details: Human alphaherpesvirus 1; read-out: ID50 (the source's name); procedure, shortened: as §3
Mus musculus [28] = assay: Protective dose against Herpes simplex virus type type -1 infection in mice at 200 mg/kg; type: functional; details: read-out: PD50
Procedure, shortened: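 Female Swiss-Webster mice (20–23 g), 10 per group, infected intraperitoneally with 10^3 PFU HSV-1 strain Schooler (Vero freeze-thaw extract) in 0.3% BSA-PBS. Subcutaneous dosing in PBS twice daily from 1 h postinfection for 5 days, 12.5–200 mg/kg/day. Survival scored over 21 days; PD50 from survival by probit analysis.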

Mus musculus [29] = assay: Day of death in lethal test against herpes simplex virus type-1 at 12.5 mg/kg/day (mean day of death +/-SD); type: ADME, organism-based; details: in vivo; procedure, shortened: as §1
Mus musculus [30] = assay: Number of survivors against Herpes simplex virus type-2 infection in mice at 100 mg/kg/day; type: functional; procedure, shortened: as §2
Mus musculus [31] = assay: Number of survivors against Herpes simplex virus type-2 infection in mice at 50 mg/kg/day; type: functional; procedure, shortened: as §4
Mus musculus [32] = assay: Day of death in lethal test against herpes simplex virus type-2 at 200 mg/kg/day (mean day of death +/-SD); type: ADME, organism-based; details: in vivo; procedure, shortened: as §2
Mus musculus [33] = assay: Day of death in lethal test against herpes simplex virus type-1 at 100 mg/kg/day (mean day of death +/-SD); type: ADME, organism-based; details: in vivo; procedure, shortened: as §1

**Q.** For `Nc1nc2c(ncn2COCCO)c(=O)[nH]1` [ACYCLOVIR], which Survivors (Mus musculus [1]) is on record?
**A.** The Survivors was 2.

**Q.** What about the “Mean day of death” value (Mus musculus [2]) of the same compound?
**A.** Its value is 10.

**Q.** What about the “Mean day of death” value (Mus musculus [3]) of the same compound?
**A.** The value was 7.8.

**Q.** What about the Survivors (Mus musculus [4]) of the same compound?
**A.** Its Survivors is 4.

**Q.** And the IC50 (Human alphaherpesvirus 3 [5])?
**A.** The IC50 was 100 µM.

**Q.** And the Survivors (Mus musculus [6])?
**A.** Its Survivors is 0.

**Q.** And the IC50 (Human betaherpesvirus 5)?
**A.** The IC50 was 40 µM.

**Q.** And the IC50 (Human alphaherpesvirus 3 [7])?
**A.** The IC50 was 4 µM.

**Q.** And the Survivors (Mus musculus [8])?
**A.** Its Survivors is 3.

**Q.** And the IC50 (WI-38)?
**A.** Its IC50 is greater than 800 µM.

**Q.** What about the Survivors (Mus musculus [9]) of the same compound?
**A.** The Survivors was 5.

**Q.** And the Survivors (Mus musculus [10])?
**A.** Its Survivors is 2.

**Q.** And the ED50 (Mus musculus [11])?
**A.** Its ED50 is greater than 200 mg/kg/day.

**Q.** And the Survivors (Mus musculus [12])?
**A.** Its Survivors is 2.

**Q.** And the IC50 (Human alphaherpesvirus 3 [13])?
**A.** Its IC50 is 4 µM.

**Q.** And the “Mean day of death” value (Mus musculus [14])?
**A.** Its value is 13.5.

**Q.** And the IC50 (Human alphaherpesvirus 3 [15])?
**A.** The IC50 was 2 µM.

**Q.** And the IC50 (Human alphaherpesvirus 2)?
**A.** Its IC50 is greater than 440 µM.

**Q.** And the IC50 [16]?
**A.** Its IC50 is 100 µM.

**Q.** And the IC50 (Human alphaherpesvirus 1 [17])?
**A.** Its IC50 is greater than 440 µM.

**Q.** What about the IC50 (Human alphaherpesvirus 3 [18]) of the same compound?
**A.** The IC50 was 2 µM.

**Q.** What about the IC50 (Human alphaherpesvirus 1 [19]) of the same compound?
**A.** Its IC50 is 0.9 µM.

**Q.** And the “Mean day of death” value (Mus musculus [20])?
**A.** The value was 9.

**Q.** What about the “Mean day of death” value (Mus musculus [21]) of the same compound?
**A.** Its value is 14.

**Q.** What about the Survivors (Mus musculus [22]) of the same compound?
**A.** The Survivors was 0.

**Q.** What about the Survivors (Mus musculus [23]) of the same compound?
**A.** Its Survivors is 0.

**Q.** What about the Survivors (Mus musculus [24]) of the same compound?
**A.** Its Survivors is 1.

**Q.** And the “Mean day of death” value (Mus musculus [25])?
**A.** Its value is 13.

**Q.** And the IC50 (Human alphaherpesvirus 3 [26])?
**A.** Its IC50 is 4 µM.

**Q.** What about the IC50 [27] of the same compound?
**A.** The IC50 was 2 µM.

**Q.** And the ED50 (Mus musculus [28])?
**A.** The ED50 was greater than 200 mg/kg/day.

**Q.** What about the “Mean day of death” value (Mus musculus [29]) of the same compound?
**A.** Its value is 8.3.

**Q.** And the Survivors (Mus musculus [30])?
**A.** The Survivors was 2.

**Q.** And the Survivors (Mus musculus [31])?
**A.** Its Survivors is 1.

**Q.** And the “Mean day of death” value (Mus musculus [32])?
**A.** The value was 13.

**Q.** What about the “Mean day of death” value (Mus musculus [33]) of the same compound?
**A.** Its value is 9.3.

Source: ChEMBL document CHEMBL1126655, “Synthesis and antiviral activity of novel isonucleoside analogs” (J Med Chem, 1993)
